This passage reports inhibition results from ChEMBL document CHEMBL1140626, “Quantitative structure-activity relationship of peptides binding to the class II major histocompatibility complex molecule Aq associated with autoimmune arthritis” (J Med Chem, 2007).

Type in all cases: cell-based
Experiment [1] is described as follows: Displacement of biotinylated CLIP peptide from H-2Aq expressed in M12Q 14-7 cells at 83 uM. The method in brief:
(§1)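 Competition binding on M12Q 14-7 cells transfected with H-2Aq. Test peptide (seven levels, 750 to 1 µM) co-incubated 2.5 h at 37 °C with biotinylated CLIP at 5 µM. After washing, cells were stained with streptavidin-PE and read by flow cytometry. % inhibition was taken from gated mean fluorescence against the no-inhibitor control, after subtracting the no-CLIP background. Duplicates, repeated once; duplicate averages were used.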

Experiment [2] can be described thus: Displacement of biotinylated CLIP peptide from H-2Aq expressed in M12Q 14-7 cells at 250 uM. The method in brief: as §1
Experiment [3] is described as follows: Displacement of biotinylated CLIP peptide from H-2Aq expressed in M12Q 14-7 cells at 28 uM. The method in brief:
as §1

As for Ac-IAVFKMVRK-NH2, the figures for the inhibition in experiment [1], in experiment [2] and in experiment [3] were 59%, 70% and 42%, respectively.
On to Ac-ITMFKVVYK-NH2, for which the inhibition (commonly the relative decrease from the control value, in per cent) in experiment [1] is 50%; in experiment [2] it was 59%; in experiment [3] it was 35%.
As to Ac-ITMFKMDRK-NH2, the inhibition in experiment [1] came to 46%; in experiment [2], 62%; in experiment [3] it was 26%.
Turning to Ac-IMMFKTDVK-NH2, the inhibition was 24% in experiment [1], 16% in experiment [2] and 10% in experiment [3].
As to Ac-IMMFKVRRK-NH2, the inhibition stood at 52% in experiment [1], 74% in experiment [2] and 36% in experiment [3].
For Ac-IMMFKMSDK-NH2, the inhibition in experiment [1] was 17%; in experiment [2] it was 30%; in experiment [3], 4%.
Taken in the same sequence, the figures for Ac-IMSFKTRDK-NH2 were 27%, 54% and 15%.
For Ac-IMTFKMYVK-NH2, in that order: 40%, 48% and 13%.
For Ac-ISAFKTNRK-NH2, the inhibition came to 61% in experiment [1], 84% in experiment [2] and 42% in experiment [3].
For Ac-IAMFKSVNK-NH2, in that order: 32%, 50% and 19%.
As to Ac-IAMFKMRSK-NH2, the inhibition in experiment [1] came out at 63%; in experiment [2], 78%; in experiment [3], 40%.
On to Ac-ISTFKARVK-NH2, for which the inhibition in experiment [1] worked out at 58%; in experiment [2], 74%; in experiment [3] it was 39%.
Consider Ac-IAAFKADSK-NH2, for which the inhibition in experiment [1] is 36%; in experiment [2], 53%; in experiment [3] it was 31%.
For the substance Ac-IVAFKTVVK-NH2, the inhibition in experiment [1] is 27%; in experiment [2] it was 41%; in experiment [3], 22%.
On to Ac-ITSFKMRYK-NH2, for which the inhibition in experiment [1] was 69%; in experiment [2], 80%; in experiment [3], 50%.
Consider Ac-IMTFKAVYK-NH2, for which the inhibition in experiment [1] came to 59%; in experiment [2], 72%; in experiment [3] it was 47%.
As for Ac-ITTFKSSSK-NH2, the inhibition in experiment [1] was 6%; in experiment [2] it was 20%; in experiment [3] it was 6%.
With Ac-IATFKTYYK-NH2, the inhibition came out at 58% in experiment [1], 70% in experiment [2] and 38% in experiment [3].
Taken in the same sequence, the figures for Ac-IVSFKAYRK-NH2 were 61%, 51% and 49%.
